Measured values taken from publication PMC12080315 (Chemistry (Weinheim an Der Bergstrasse, Germany), 2025).
Entries after “also recorded” stand apart in the source; their conditions may differ.

Experiments:
MiaPaCa2 cells = experiment: Antiproliferative activity, trypan blue cell viability assay; type: cell-based, human; settings: for IC50: Homo sapiens, MIA PaCa-2, 72 h, read-out: IC50, antiproliferation activity
How it was run: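 MiaPaCa2 cells (K-Ras G12C) seeded at 1×10³ cells/well and left overnight at 37 °C, 5% CO2. Next day they were given various concentrations of test compound and incubated 72 h at 37 °C, 5% CO2. A trypan blue assay followed, […]. Sotorasib served as positive control. n = 3, mean ± SEM.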

recombinant FTase = recombinant FTase (Homo sapiens, UniProt P49354+P49356); experiment: Fluorescent in vitro FTase inhibition assay; type: biochemical; settings: for selectivity for FTase over GGTase I: ratio of K i values GGTase I / FTase
How it was run: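 Recombinant FTase (25–37 nM) was reacted with dansyl-labelled K-Ras4B C-terminal peptide (1 µM) and FPP (5 µM), with test compound at 0–500 µM. Enzyme, substrates and compound were spotted separately, then buffer was added to start the reaction. Fluorescence (ex 340/em 520 nm) was followed for 5 min. n = 3, SEM.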

recombinant GGTase I = recombinant GGTase I (Homo sapiens, UniProt P49354+P53609); experiment: Fluorescent in vitro GGTase I inhibition assay; type: biochemical
How it was run: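 Recombinant GGTase I (25–37 nM) was run with dansyl-labelled K-Ras C-terminal peptide (1 µM) and test compound at 0–500 µM. GGPP was diluted to a 110 µM working stock before use. Buffer was 50 mM Tris-HCl pH 7.5 with MgCl2, ZnCl2, dodecyl maltoside and DTT, at 37 °C. Fluorescence kinetics (ex 340/em 520 nm) were recorded over 5 min. n = 3, SEM.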

K‐Ras prenylation = experiment: Gel-shift assay; type: cell-based, human; settings: MiaPaca‐2 cells, 48 hours, 30 and 100 µM
How it was run: (§1)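 MiaPaCa2 cells were grown in DMEM with 10% heat-inactivated FBS and 1% penicillin-streptomycin. They were treated 48 h with vehicle or test compound at 30 and 100 µM; the positive control, a dual FTase/GGTase I inhibitor, was used at 10 and 30 µM. Cells were PBS-washed and lysed with protease and phosphatase inhibitors. Lysates ran on 4–20% SDS-PAGE gel-shift blots, probed with anti-K-Ras or anti-Rap1A+B, plus anti-vinculin.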

Rap1 geranylgeranylation = experiment: Gel-shift assay; type: cell-based, human; settings: MiaPaca‐2 cells, 48 hours, 30 and 100 µM
How it was run: as §1

Chain of recombinant GGTase I (P53609 whole entry, one chain of several): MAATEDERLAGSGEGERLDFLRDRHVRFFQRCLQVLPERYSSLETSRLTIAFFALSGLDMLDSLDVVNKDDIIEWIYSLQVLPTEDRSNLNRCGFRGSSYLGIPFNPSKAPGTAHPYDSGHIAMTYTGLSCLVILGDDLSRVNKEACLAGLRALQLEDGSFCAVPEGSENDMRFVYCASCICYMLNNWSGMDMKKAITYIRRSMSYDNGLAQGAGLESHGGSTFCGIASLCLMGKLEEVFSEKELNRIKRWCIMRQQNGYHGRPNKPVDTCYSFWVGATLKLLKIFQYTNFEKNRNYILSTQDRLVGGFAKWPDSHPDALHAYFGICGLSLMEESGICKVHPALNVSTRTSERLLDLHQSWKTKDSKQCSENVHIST
Chain of recombinant FTase (P49356 whole entry, one chain of several): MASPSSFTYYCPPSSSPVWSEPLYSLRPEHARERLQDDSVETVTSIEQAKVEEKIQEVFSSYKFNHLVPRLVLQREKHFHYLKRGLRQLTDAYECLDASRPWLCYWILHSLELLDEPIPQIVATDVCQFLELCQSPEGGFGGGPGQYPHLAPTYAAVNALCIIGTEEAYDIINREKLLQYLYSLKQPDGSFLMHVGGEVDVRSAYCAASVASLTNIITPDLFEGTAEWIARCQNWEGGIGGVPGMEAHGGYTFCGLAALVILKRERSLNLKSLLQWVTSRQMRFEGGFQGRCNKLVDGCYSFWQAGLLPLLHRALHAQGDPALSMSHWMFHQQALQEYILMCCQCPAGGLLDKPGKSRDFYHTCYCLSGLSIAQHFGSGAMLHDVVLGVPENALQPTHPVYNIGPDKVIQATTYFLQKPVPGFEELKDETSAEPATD

IC50 (recombinant FTase) [µM] | Ki (recombinant FTase) [µM] | IC50 (recombinant GGTase I) [µM] | Ki (recombinant GGTase I) [µM] | Compound | further results
0.29 | 0.0017 ± 0.0005 | 7.84 | 0.25 ± 0.05 | CSCC[C@H](NC(=O)NC1(c2ccccc2)CCN(Cc2cncn2Cc2ccc(-n3cc(COCCCCCCNC(=N)N)nn3)cc2)CC1)C(=O)O [Compound 5a, ((1‐((1‐(4‐(4‐(((6‐Guanidinohexyl)oxy)methyl)‐1H‐1,2,3‐triazol‐1‐yl)benzyl)‐1H‐imidazol‐5‐yl)methyl)‐4‐phenylpiperidin‐4‐yl)carbamoyl)‐L‐methionine] | selectivity for FTase over GGTase I (recombinant FTase): 147 fold
0.35 | 0.0021 ± 0.0005 | 6.48 | 0.21 | CSCC[C@H](NC(=O)NC1(c2ccccc2)CCN(Cc2cncn2Cc2ccc(N=[N+]=[N-])cc2)CC1)C(=O)O [Compound 3, ((1‐((1‐(4‐Azidobenzyl)‐1H‐imidazol‐5‐yl)methyl)‐4‐phenylpiperidin‐4‐yl)carbamoyl)‐L‐methionine] | increase in potency for FTase compared to 1 (recombinant FTase; ratio of K i values): 376 fold; selectivity for FTase over GGTase I (recombinant FTase): 100 fold
0.63 | 0.0038 ± 0.0011 | 2.4 | 0.077 ± 0.051 | CSCC[C@H](NC(=O)NC1(c2ccccc2)CCN(Cc2cncn2Cc2ccc(-n3cc(COCCCCCCN)nn3)cc2)CC1)C(=O)O [Compound 5b, ((1‐((1‐(4‐(4‐(((6‐Aminohexyl)oxy)methyl)‐1H‐1,2,3‐triazol‐1‐yl)benzyl)‐1H‐imidazol‐5‐yl)methyl)‐4‐phenylpiperidin‐4‐yl)carbamoyl)‐L‐methionine] | selectivity for FTase over GGTase I (recombinant FTase): 20 fold
0.752 | 0.0046 ± 8e-05 | 0.09 | 0.0029 ± 0.0007 | CSCC[C@H](NC(=O)NC1(c2ccccc2)CCN(Cc2cncn2Cc2ccc(-n3cc(COCCCCCCNC(=O)c4ccc(N)cc4)nn3)cc2)CC1)C(=O)O [Compound 5c, ((1‐((1‐(4‐(4‐(((6‐(4‐Aminobenzamido)hexyl)oxy)methyl)‐1H‐1,2,3‐triazol‐1‐yl)benzyl)‐1H‐imidazol‐5‐yl)methyl)‐4‐phenylpiperidin‐4‐yl)carbamoyl)‐L‐methionine] | –
– | 0.79 ± 0.045 | > 500 | – | CSCC[C@H](NC(=O)NC1(c2ccccc2)CCN(Cc2cnc[nH]2)CC1)C(=O)O [Compound 1, ((1‐((1H‐Imidazol‐5‐yl)methyl)‐4‐phenylpiperidin‐4‐yl)carbamoyl)‐L‐methionine] | –
0.33 | 0.002 ± 0.0002 | 0.53 | 0.017 ± 0.005 | CSCC[C@H](NC(=O)NC1(c2ccccc2)CCN(Cc2cncn2Cc2ccc(-n3cc(COCCCCCCNC(=O)c4ccc(C(=N)N)cc4)nn3)cc2)CC1)C(=O)O [Compound 5e, ((1‐((1‐(4‐(4‐(((6‐(4‐Carbamimidoylbenzamido)hexyl)oxy)methyl)‐1H‐1,2,3‐triazol‐1‐yl)benzyl)‐1H‐imidazol‐5‐yl)methyl)‐4‐phenylpiperidin‐4‐yl)carbamoyl)‐L‐methionine] | –

Second part, the compound before the results:

Compound | IC50 (recombinant FTase) [µM] | Ki (recombinant FTase) [µM] | IC50 (recombinant GGTase I) [µM] | Ki (recombinant GGTase I) [µM] | further results
C=CC(=O)N1CCN(c2nc(=O)n(-c3c(C)ccnc3C(C)C)c3nc(-c4c(O)cccc4F)c(F)cc23)[C@@H](C)C1 [sotorasib, reference compound] | – | – | – | – | IC50 (MiaPaCa2 cells): 0.01 to 0.1 µM
COC(=O)[C@H](CCSC)NC(=O)NC1(c2ccccc2)CCN(Cc2cncn2Cc2ccc(-n3cc(COCCCCCCNC(=O)c4ccc(N)cc4)nn3)cc2)CC1 [Compound 4c, Methyl ((1‐((1‐(4‐(4‐(((6‐(4‐aminobenzamido)hexyl)oxy)methyl)‐1H‐1,2,3‐triazol‐1‐yl)benzyl)‐1H‐imidazol‐5‐yl)methyl)‐4‐phenylpiperidin‐4‐yl)carbamoyl)‐L‐methioninate] | – | – | – | – | inhibition of prenylation (processing) of K‐Ras in cells (K‐Ras prenylation): able to inhibit; also recorded: inhibit the processing; also recorded: disrupt the processing; inhibition of geranylgeranylation (processing) of Rap1 in cells (Rap1 geranylgeranylation): inhibited; also recorded: more potent than 2; also recorded: inhibit the processing; also recorded: disrupt the processing
C#CCOCCCCCCNC(=O)c1ccc(C(=N)N)cc1 [Compound 13, 4‐Carbamimidoyl‐N‐(6‐(prop‐2‐yn‐1‐yloxy)hexyl)benzamide] | > 500 | – | > 500 | – | antiproliferative activity (result in words) (MiaPaCa2 cells; MiaPaCa2 cells, 72 hours, trypan blue assay): inactive
COC(=O)[C@H](CCSC)NC(=O)NC1(c2ccccc2)CCN(Cc2cncn2Cc2ccc(N=[N+]=[N-])cc2)CC1 [Compound 2, Methyl ((1‐((1‐(4‐azidobenzyl)‐1H‐imidazol‐5‐yl)methyl)‐4‐phenylpiperidin‐4‐yl)carbamoyl)‐L‐methioninate] | – | – | – | – | inhibition of prenylation (processing) of K‐Ras in cells (K‐Ras prenylation): able to inhibit; also recorded: inhibit the processing; inhibition of geranylgeranylation (processing) of Rap1 in cells (Rap1 geranylgeranylation): inhibited; also recorded: inhibit the processing; IC50 (MiaPaCa2 cells): 0.1 to 1 µM; IC50 relative to that of sotorasib (MiaPaCa2 cells; MiaPaCa2 cells, 72 hours): approximately 10 fold
COC(=O)[C@H](CCSC)NC(=O)NC1(c2ccccc2)CCN(Cc2cncn2Cc2ccc(-n3cc(COCCCCCCNC(=O)c4ccc(C(=N)N)cc4)nn3)cc2)CC1 [Compound 4e, Methyl ((1‐((1‐(4‐(4‐(((6‐(4‐carbamimidoylbenzamido)hexyl)oxy)methyl)‐1H‐1,2,3‐triazol‐1‐yl)benzyl)‐1H‐imidazol‐5‐yl)methyl)‐4‐phenylpiperidin‐4‐yl)carbamoyl)‐L‐methioninate] | – | – | – | – | inhibition of geranylgeranylation (processing) of Rap1 in cells (Rap1 geranylgeranylation): did not inhibit
CSCC[C@H](NC(=O)NC1(c2ccccc2)CCN(Cc2cncn2Cc2ccc(-n3cc(COCCCCCCNC(=O)c4ccc(NC(=N)N)cc4)nn3)cc2)CC1)C(=O)O [Compound 5d, ((1‐((1‐(4‐(4‐(((6‐(4‐Guanidinobenzamido)hexyl)oxy)methyl)‐1H‐1,2,3‐triazol‐1‐yl)benzyl)‐1H‐imidazol‐5‐yl)methyl)‐4‐phenylpiperidin‐4‐yl)carbamoyl)‐L‐methionine] | 0.3 | 0.0018 ± 0.0004 | 0.096 | 0.0031 ± 0.0005 | –
C#CCOCCCCCCNC(=N)N [Compound 12, 1‐(6‐(Prop‐2‐yn‐1‐yloxy)hexyl)guanidine] | > 500 | – | – | – | –
COC(=O)[C@H](CCSC)NC(=O)NC1(c2ccccc2)CCN(Cc2cncn2Cc2ccc(-n3cc(COCCCCCCNC(=O)c4ccc(NC(=N)N)cc4)nn3)cc2)CC1 [Compound 4d, Methyl ((1‐((1‐(4‐(4‐(((6‐(4‐guanidinobenzamido)hexyl)oxy)methyl)‐1H‐1,2,3‐triazol‐1‐yl)benzyl)‐1H‐imidazol‐5‐yl)methyl)‐4‐phenylpiperidin‐4‐yl)carbamoyl)‐L‐methioninate] | – | – | – | – | inhibition of geranylgeranylation (processing) of Rap1 in cells (Rap1 geranylgeranylation): did not inhibit
